Test: Toxicity liver stage against HepG2, at 10uM
Type: cell-based
Design: test concentration 10 uM, cell line HepG2-A16-CD81EGFP
Conditions: human, HepG2-A16-CD81EGFP cells; read-out: INHIBITION
In short: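 Uninfected HepG2-A16-CD81EGFP cells, 3 × 10^3 per well, 1536-well, plated on prespotted compound at 10 μM final, parasite-free screening media added to match infected plates; puromycin 10 μM positive, DMSO 0.5% negative; run in parallel with 48 h PbLuc assay at 37 °C, 5% CO2; viability by CellTiter-Glo luminescence, normalized to controls.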

Row | SMILES | cytotoxicity at 10 µM [%]
1 | CC(C)CNC(=O)Cc1cnc(-n2cccc2)s1 | -3.66
2 | COc1cn(CC(=O)N2CCN(c3ccc(Cl)cc3)CC2)c(C)cc1=O | 1.82
3 | CCN(CC)C(=O)CSc1nc2c(cnn2CCO)c(=O)[nH]1 | 1.29
4 | O=S(=O)(NCC(O)c1ccoc1)c1ccc(Br)s1 (stereo unspecified) | 5.76
5 | CN(C)CCNC(=O)c1noc2c1CN(C(=O)N(C)C)CC2 | 10.6
6 | CS(=O)(=O)N1CCC2(CCCN(c3ncc(F)cn3)C2)C1 (stereo unspecified) | 5.19
7 | c1cnc(OCc2nnc3n2CCN(Cc2ccco2)C3)nc1 | -2.12
8 | c1cc(-c2nnn3c2COC(CNCC2CCOCC2)C3)ccn1 (stereo unspecified) | -23.8
9 | CS(=O)(=O)N1C[C@@H]2COC[C@@H](CC(=O)N3CCCCO3)[C@@H]2C1 | 10.6
10 | COc1ccc(NC(=O)CCSc2ccc3nncn3n2)c(OC)c1 | -15.3
11 | CC(C)NC(=O)N1CCC2(CC(C(=O)NCc3cccnc3)=NO2)C1 (stereo unspecified) | -0.8
12 | CN(C)CCn1nc(C2CCN(Cc3ccccc3)C2)c2cccnc21 (stereo unspecified) | -7.47
13 | Cn1ccc(C(=O)N2CCC(Cc3ccc4ncccc4c3)CC2)n1 | 13.7
14 | COCCNc1ccc(CC2CCCN(c3ncccn3)C2)nn1 (stereo unspecified) | 3.81
15 | Cc1ncc(C(=O)N2CC(C(=O)N3CCCCCC3)C2)c(C)n1 | 6.39
16 | Cc1nc(C2CCN(S(C)(=O)=O)CC2)nc2c1CCC(=O)N2CC(C)C | 3.44
17 | Cc1c(CN2C[C@@H](O)[C@H](Oc3cccc(F)c3)C2)cnn1C | -8.21
18 | Cc1nn(C)cc1S(=O)(=O)NC1(CN2CCOCC2)CCCCC1 | -8.27
19 | Cc1ccc2c(c1)C(=O)NCC1(CCN(C(=O)c3ccccn3)CC1)O2 | -25
20 | Cc1ccccc1CN1CCOC(c2nccc(CN(C)C)n2)C1 (stereo unspecified) | -9.19
21 | Cc1ccccc1-c1cncc(C2CCN(Cc3cnn(C)c3)CC2)n1 | -30.6
22 | O=C(c1ccncc1)N1CC[C@@H](O)[C@@H](O)[C@H](N2CCC(F)(F)CC2)C1 | -10
23 | CNc1cc(CNC(=O)c2cccnc2)nc(-c2ccncc2)n1 | -9.88

Row | SMILES | cytotoxicity at 10 µM [%]
24 | Cc1csc(C(=O)N2CCCC(c3[nH]ncc3S(C)(=O)=O)C2)c1 (stereo unspecified) | -3.17
25 | Cc1cc(C)n(Cc2ccc(C(=O)N3CCOCC3(C)C)cc2)n1 | -9.23
26 | CCOc1ccc(N(C)Cc2nnc(C)o2)cc1 | 9.46
27 | CC(=O)NC1CCN(C(=O)Nc2cccc(C(F)(F)F)c2)CC1 | -6.74
28 | CCn1cnnc1CCNS(=O)(=O)N1CCCC1c1ccco1 (stereo unspecified) | -136
29 | O=C(OCCF)c1cccc(C(=O)N2CCCC2)n1 | 0.684
30 | CC(C)CC(NCc1cccs1)c1ccccn1 (stereo unspecified) | 3.46
31 | Cc1ccc(-c2noc(Cn3nc(C(N)=O)ccc3=O)n2)cc1 | -1.6
32 | COC1CCN(CCNC(=O)NC(C)c2cccc(Cl)c2)CC1 (stereo unspecified) | -2.46
33 | CCN(CC)C(=O)CCCNC(=O)c1csc(NC2CC2)n1 | 8.67
34 | CCc1nc(C(=O)N(C)CC(=O)N(C)C)nn1-c1ccccc1Cl | -23.5
35 | COc1cccc(S(=O)(=O)CCN2CCN(CC(F)F)CC2)c1 | -3.96
36 | CCS(=O)(=O)NCCNCc1ccc(Cl)c2cccnc12 | -0.969
37 | COc1ccccc1C(=O)NS(=O)(=O)c1cncc(Br)c1 | -6.05
38 | CC(C)NC(=O)Nc1ccc(CS(C)(=O)=O)cc1 | 1.69
39 | CCCc1noc(CCC(=O)N2CCCCC2Cn2cc(C)cn2)n1 (stereo unspecified) | -0.232
40 | COc1ccc(CNC(=O)NCc2ccc(C(N)=O)cc2)cn1 | -2.94
41 | Cc1ncc(CN(C)C(=O)Nc2cccc(C(=O)N3CCOCC3)c2)s1 | 11.6
42 | CN(C)C1(CNc2ncc(Br)cn2)CCOCC1 | -8.66
43 | Cc1nn(C)c(C)c1OCC(=O)N1CCCCC1 | 2.23
44 | CCC(CC)(CC)NC(=O)Nc1nnc(-c2ccccn2)s1 | -2.27
45 | CCOC1CCCN(C(=O)c2[nH]nc(C)c2Br)C1 (stereo unspecified) | 0.966
46 | NC(=O)Cn1ccc(NC(=O)C2(c3cccc(F)c3)CCC2)n1 | -5.75

Row | SMILES | cytotoxicity at 10 µM [%]
47 | COC(C)c1cccc(NC(=O)N(CCC#N)Cc2ccccn2)c1 (stereo unspecified) | 13.1
48 | CC(NC(=O)N1CCC(CC(N)=O)CC1)c1csc2ccccc12 (stereo unspecified) | 1.73
49 | NC(=O)c1ccc(OCC(=O)N2CCCC2c2ccc[nH]2)cc1 (stereo unspecified) | -5.82
50 | Cc1ccc(OCCCNC(=O)Cc2nc3ncccn3n2)cc1 | -1.08
51 | Cc1cc(Br)c(O)c(C(=O)N2CCC(CN3CCCCCC3)CC2)c1 | 8.29
52 | CC(C)c1noc(CS(=O)(=O)CC(=O)NCc2cccs2)n1 | 2.71
53 | CC(Sc1nnc(C2CC2)n1CC(N)=O)c1ccc(F)c(Cl)c1 (stereo unspecified) | 4.26
54 | CC(=O)NCC(=O)N1CCN(CC2CC2)c2ncccc2C1 | 0.359
55 | Cc1cnc(C)c(N2CCCC(C/C=C/c3ccccc3)(C(=O)O)C2)n1 (stereo unspecified) | 9.42
56 | O=C(CCC1CCCN(S(=O)(=O)C2CC2)C1)Nc1ccc(Cl)cc1 (stereo unspecified) | 3.69
57 | CC(C)=CCN1CC2(CCN(C(=O)CCn3ccnc3C)CC2)CC1=O | -6.3
58 | Cc1nc(CN(C)C(=O)Nc2cccc(C)c2C)no1 | -0.739
59 | COc1cc(C)cc(C(C(=O)O)N(C)CCN2CCCC2)c1OC (stereo unspecified) | 0.712
60 | CC(C)Cc1ncc2c(n1)CN(c1cc(N3CCCC3)nc(N)n1)C2 | 0.489
61 | COCCN(C/C=C/c1ccccc1)Cc1ccccn1 | 6.82
62 | CN(C)CCN(C)C1CCCN(C(=O)c2ccc(Cn3ccnc3)o2)C1 (stereo unspecified) | 6.69
63 | O=C(COc1ccccc1O)N1CCOC(C(F)(F)F)C1 (stereo unspecified) | -2.3
64 | CCN(C)S(=O)(=O)NCC1CCN(Cc2ccccc2F)C1 (stereo unspecified) | -2.48
65 | CCOc1ccnc(NCc2nc(C)cc(=O)[nH]2)n1 | -8.42
66 | Cn1c(C2CCCN2C(=O)c2cn(CCN)nn2)nc2ccccc21 (stereo unspecified) | 3.76
67 | CCn1c(C2CCN(Cc3cc(C)n(NC(C)=O)c3C)CC2)n[nH]c1=O | 4.74
68 | CC(=O)Nc1ccc(Oc2cccc(CN3CCCC3)c2)cc1 | -14
69 | Cc1nc(O)cc(C2CCCN(C(=O)CN(C)c3ccccc3)C2)n1 (stereo unspecified) | 12.8

Row | SMILES | cytotoxicity at 10 µM [%]
70 | Cc1ccccc1C1CCN(CCn2cc(-c3nccn3C)nn2)C1 (stereo unspecified) | 4.96
71 | CCS(=O)(=O)c1ncc(CN(C)Cc2ccccc2OC)n1CCOC | -2.23
72 | CCN(Cc1cnn(C)c1)C(=O)c1ccc(C)c(N2CCNC2=O)c1 | -7.08
73 | Cc1nn(C)cc1C(=O)N1CCCC(c2nccn2Cc2cscn2)C1 (stereo unspecified) | -4.32
74 | C[C@@H]1CN(C(=O)CCN2CCCC2)CC[C@@]1(O)C1CCC1 | -7.97
75 | NCCCn1nc(C(F)(F)F)c2c1CCC2 | -8.3
76 | COc1ccc(CNC(C)Cn2cccn2)cc1OC (stereo unspecified) | -0.966
77 | CCc1csc(C2CCCN(C(=O)c3cc(C4CC4)[nH]n3)C2)n1 (stereo unspecified) | -1.22
78 | CCc1nnc(CN(C)C2CCCN(Cc3noc(C4CC4)n3)C2)o1 (stereo unspecified) | 2.27
79 | O=C(c1csc(-c2cnccn2)n1)N1CCCC1Cn1cccn1 (stereo unspecified) | -7.35
80 | CCOc1ccc(C(=O)N(Cc2cnn(C)c2)C(C)C)cc1OCC | -8.4
81 | CC(C(=O)N1CCOCC1)N1CCN(Cc2nccn2C)CC1 (stereo unspecified) | -1.71
82 | CC(Nc1cccc(CN2CCOC2=O)c1)C(=O)Nc1cccc(F)c1 (stereo unspecified) | -9.16
83 | O=C(c1cccc2ncccc12)N1CCCC(n2ccnc2)C1 (stereo unspecified) | -11.6
84 | COc1ccc(CNCc2c(C(C)C)nn(C)c2OC)cn1 | -10.9
85 | Cc1noc(C)c1CC(=O)N1CCN(Cc2cscn2)CC1 | -8.72
86 | CCOc1cccc2c1OCC(C(=O)NS(=O)(=O)c1cccs1)=C2 | -2.97
87 | COCCN(CCOC)Cc1nc2c(cnn2C)c(=O)[nH]1 | -9.73
88 | Cc1noc2ncc(C(=O)N3CCCC(n4cccn4)C3)cc12 (stereo unspecified) | -1.39
89 | CCC1CN(C(=O)Nc2cnc3c(cnn3C(C)C)c2)CCO1 (stereo unspecified) | -9.46
90 | CC(NC(=O)Cc1cccs1)c1nnc2n1CCCCC2 (stereo unspecified) | -15.5
91 | CC(C)c1ncc2c(n1)CN(Cc1nc(-c3ccoc3)no1)CC2 | -3
92 | Cc1cnn(CC2CN(CC(=O)Nc3nnc(C)s3)CCO2)c1 (stereo unspecified) | -0.472

Row | SMILES | cytotoxicity at 10 µM [%]
93 | COc1c(CNC(c2ccc(F)cc2)c2nccn2C)c(C)nn1C (stereo unspecified) | -12.7
94 | CNS(=O)(=O)Cc1ccc(CNC(=O)Nc2cn[nH]c2)cc1 | -0.935
95 | CC(Cn1cccn1)NC(=O)N(C)Cc1ccc(Cl)s1 (stereo unspecified) | -11.9
96 | C1CC(NCc2nc(C3CC3)no2)CN(Cc2noc(C3CC3)n2)C1 (stereo unspecified) | -8.65
97 | Cc1cc(C)n(CC2CCCN2CC(=O)N(C)Cc2cnn(C)c2)n1 (stereo unspecified) | -5.85
98 | c1cnnc(N2CCCC(NCc3cn4ccccc4n3)C2)c1 (stereo unspecified) | -5.87
99 | O=C(c1ccn(-c2cccc(F)c2)n1)N1CCCC(n2cccn2)C1 (stereo unspecified) | -5.25
100 | Cc1nn(C)c(N2CCOCC2)c1CNCc1ccc(Cl)s1 | 4.09
101 | CC1CN(C(=O)CN(Cc2ccccc2Br)C2CC2)CCO1 (stereo unspecified) | 2.38
102 | Cc1nc(NC2CCCCC2)cc(C2CCCNC2)n1 (stereo unspecified) | -30.3
103 | CCc1nc2ccccc2c(=O)n1CC1(O)CCNCC1 | -15.3
104 | Cc1ccc(C(=O)N2CCC3(CC2)CCN(CCN(C)C)C3=O)cn1 | 5.36
105 | CN(Cc1cccnc1)Cc1cn2c(n1)CN(C1CCOC1)CC2 (stereo unspecified) | 6.2
106 | CC(C)c1cc(C(=O)N2CCOC3(CCNCC3)C2)no1 | 3.65
107 | CC(C)c1cc(C(=O)N2CCc3nc(C4CCCN4)ncc3C2)cs1 (stereo unspecified) | -16.5
108 | c1cnn(Cc2nnc3n2CCCN(CC2CCOCC2)C3)c1 | 2.6
109 | O=C1COC2(CCN(C(=O)c3ccco3)CC2)CN1Cc1ccccn1 | 6.45
110 | Cc1ccccc1CN1C[C@H]2CC[C@@H](C1)N(CC1CCC1)C2=O | 4.86
111 | CCOc1ccc(C(=O)N2C[C@@H]3CC[C@H]2CN(C)C3)cc1OCC | -15.7
